Drawing on ChEMBL document CHEMBL2331536, “Indenoindolone derivatives as topoisomerase II-inhibiting anticancer agents” (Bioorg Med Chem Lett, 2013), this text covers Activity, CC50 and inhibition for 22 compounds.

Structures are written as SMILES. Active and inactive are the calls of the source. No cut-off for these calls is given here.

In one data set the test system is Nucleic Acid. Put plainly: Induction of DNA intercalation in negatively Escherichia coli super coiled small circular plasmid DNA assessed as retradation of DNA migration at 100 uM incubated for 20 mins at 37 degC by agarose-gel electrophoresis. The class given is nucleic-acid assay. Summed up: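 250 ng negatively supercoiled small circular plasmid DNA (from E. coli) incubated with test agent or ethidium bromide, 37 °C, 20 min. Products resolved on 1% agarose gel in TAE buffer.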

The subject of the next data set is HEK293. Put plainly: Cytotoxicity against HEK293 cells after 48 hrs by MTT assay. The class given is functional. The conditions noted are these: Homo sapiens, HEK293, 48 h; read-out: LC50 (the source's name). In short, it runs like this: (§1)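 HEK-293 (ATCC CRL-1573) or normal monkey kidney Vero (ATCC CCL-81) cells were plated, then exposed to a range of compound concentrations for 48 h. MTT was added, and the formazan was dissolved in detergent solution and read at 570 nm. LC50 is the concentration giving 50% cell death. Data are the mean SD of three separate experiments.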
(Tetrazolium assays rely on reduction of a dye to a coloured formazan, in cell work by metabolically active cells.)

Data set [1] in a line: Cytotoxicity against african green monkey Vero cells after 48 hrs by MTT assay. Type of data set: cell-based. The conditions noted are these: chlorocebus sabaeus, read-out: LC50. Summed up:
as §1

In data set [2] the target is T1, DNA topoisomerase 1 (Homo sapiens) (UniProt P11387).
T1 sequence (whole entry): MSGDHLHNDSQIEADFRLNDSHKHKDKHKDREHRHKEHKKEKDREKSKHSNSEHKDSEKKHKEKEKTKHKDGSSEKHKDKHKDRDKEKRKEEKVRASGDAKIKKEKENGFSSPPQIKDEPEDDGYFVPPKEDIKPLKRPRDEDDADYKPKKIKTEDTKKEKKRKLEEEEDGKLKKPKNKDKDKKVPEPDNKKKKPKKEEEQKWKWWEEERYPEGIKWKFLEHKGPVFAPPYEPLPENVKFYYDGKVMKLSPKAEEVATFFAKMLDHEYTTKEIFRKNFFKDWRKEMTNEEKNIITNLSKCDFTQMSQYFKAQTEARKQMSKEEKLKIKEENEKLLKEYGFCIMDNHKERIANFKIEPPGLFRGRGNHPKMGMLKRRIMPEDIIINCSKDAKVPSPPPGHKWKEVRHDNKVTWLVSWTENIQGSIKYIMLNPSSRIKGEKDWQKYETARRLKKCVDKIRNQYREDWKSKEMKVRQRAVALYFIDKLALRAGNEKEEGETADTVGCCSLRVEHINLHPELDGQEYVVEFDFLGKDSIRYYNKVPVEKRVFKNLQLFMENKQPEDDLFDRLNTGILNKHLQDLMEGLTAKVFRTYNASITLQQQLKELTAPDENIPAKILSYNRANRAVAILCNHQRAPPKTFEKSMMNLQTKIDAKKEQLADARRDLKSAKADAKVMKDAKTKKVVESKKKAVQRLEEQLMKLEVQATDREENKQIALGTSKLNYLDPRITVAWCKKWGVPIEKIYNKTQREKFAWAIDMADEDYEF
Put plainly: Inhibition of human DNA topoisomerase 1 assessed as effect on relaxation of negatively super colied DNA at 100 uM incubated for 30 mins at 37 degC by agarose-gel electrophoresis. In short, it runs like this:
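Negatively supercoiled DNA treated with human topoisomerase I plus test agent or 100 µM camptothecin, 37 °C, 30 min. Relaxation judged on 1% agarose gel electrophoresis in TAE buffer.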

For data set [3], the target named is DNA topoisomerase 2-alpha (Homo sapiens) (UniProt P11388). Put plainly: Inhibition of human topoisomerase 2alpha at 100 uM incubated for 30 mins at 37 degC by agarose-gel electrophoresis based ATP-dependent kDNA decatenation assay. Summed up:
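Commercial topoisomerase drug-screening kit, in vitro ATP-dependent assay. kDNA treated with hTopoIIα plus test agent or 100 µM etoposide, 37 °C, 30 min. Run on 1% agarose gel in TAE buffer; decatenated product quantified.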

Sequence of DNA topoisomerase 2-alpha (Homo sapiens) (P11388 whole entry): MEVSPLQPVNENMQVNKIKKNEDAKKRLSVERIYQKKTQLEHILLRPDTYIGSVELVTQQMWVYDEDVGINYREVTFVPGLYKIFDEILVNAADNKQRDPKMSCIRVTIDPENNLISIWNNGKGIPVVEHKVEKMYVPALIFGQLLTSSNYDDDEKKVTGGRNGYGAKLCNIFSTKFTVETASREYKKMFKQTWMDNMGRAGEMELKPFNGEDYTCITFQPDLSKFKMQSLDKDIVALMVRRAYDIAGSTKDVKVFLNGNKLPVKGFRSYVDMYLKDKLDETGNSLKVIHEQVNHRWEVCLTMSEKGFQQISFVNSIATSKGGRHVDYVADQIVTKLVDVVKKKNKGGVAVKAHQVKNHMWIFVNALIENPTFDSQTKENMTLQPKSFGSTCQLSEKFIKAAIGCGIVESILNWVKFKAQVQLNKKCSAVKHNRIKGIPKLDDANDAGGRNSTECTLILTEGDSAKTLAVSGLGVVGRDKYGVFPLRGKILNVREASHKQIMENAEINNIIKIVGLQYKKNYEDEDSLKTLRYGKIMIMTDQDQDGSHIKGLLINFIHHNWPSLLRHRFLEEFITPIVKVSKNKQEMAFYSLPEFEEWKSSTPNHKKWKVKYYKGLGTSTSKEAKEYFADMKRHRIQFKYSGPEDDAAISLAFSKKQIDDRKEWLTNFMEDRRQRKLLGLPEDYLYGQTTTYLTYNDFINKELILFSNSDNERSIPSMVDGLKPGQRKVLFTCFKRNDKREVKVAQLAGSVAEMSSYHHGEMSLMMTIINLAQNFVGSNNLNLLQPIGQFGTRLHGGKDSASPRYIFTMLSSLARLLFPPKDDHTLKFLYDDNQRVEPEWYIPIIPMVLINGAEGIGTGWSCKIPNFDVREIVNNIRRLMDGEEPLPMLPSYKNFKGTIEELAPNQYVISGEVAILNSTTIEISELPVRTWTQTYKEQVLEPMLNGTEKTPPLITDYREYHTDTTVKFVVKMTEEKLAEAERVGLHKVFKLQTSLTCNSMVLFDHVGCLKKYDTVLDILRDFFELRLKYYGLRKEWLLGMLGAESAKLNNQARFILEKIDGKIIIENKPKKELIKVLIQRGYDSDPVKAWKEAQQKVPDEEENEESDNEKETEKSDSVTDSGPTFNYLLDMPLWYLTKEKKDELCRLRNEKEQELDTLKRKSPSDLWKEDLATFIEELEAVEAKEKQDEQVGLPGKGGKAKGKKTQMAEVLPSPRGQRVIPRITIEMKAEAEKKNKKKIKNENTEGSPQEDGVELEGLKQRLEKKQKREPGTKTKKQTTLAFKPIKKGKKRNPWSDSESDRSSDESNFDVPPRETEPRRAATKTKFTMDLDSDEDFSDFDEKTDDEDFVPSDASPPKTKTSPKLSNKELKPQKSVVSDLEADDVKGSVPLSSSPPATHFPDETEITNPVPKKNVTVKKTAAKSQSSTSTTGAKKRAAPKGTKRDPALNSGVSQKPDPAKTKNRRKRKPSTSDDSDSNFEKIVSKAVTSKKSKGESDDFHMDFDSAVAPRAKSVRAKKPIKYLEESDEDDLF

Regarding `COc1ccc2c(c1)C(O)c1c-2n(C)c2ccccc12` (centres undefined), the outcome in the data set on Nucleic Acid was inactive. The CC50 in the data set on HEK293 was 4 µM. Also, in data set [1], the CC50 at 48 h amounted to 30 µM. In data set [2], the inhibition entry is “inactive”. For the same compound, the inhibition result in data set [3] is “Active”.

For `O/N=C1\c2ccccc2-c2[nH]c3ccccc3c21`, the outcome in the data set with Nucleic Acid was inactive. In addition, in the data set with HEK293, the CC50 turned out to be 6 µM. Also, the CC50 at 48 h in data set [1] was determined as 60 µM. Besides, the inhibition result in data set [2] was “inactive”. In addition, in data set [3], the inhibition result is “Active”.

On to `Cn1c2c(c3ccccc31)/C(=N/Nc1ccccc1)c1ccccc1-2`, for which the inhibition entry in data set [3] is “Active”.

For the compound `c1ccc(Cn2c3c(c4ccccc42)/C(=N/Nc2ccccc2)c2ccccc2-3)cc1`, in data set [3], the inhibition entry was “Active”.

Turning to `NC(=S)N/N=C1\c2ccccc2-c2[nH]c3ccccc3c21`, the outcome in the data set with Nucleic Acid was inactive. The CC50 with HEK293 worked out at 7 µM. Further, the CC50 at 48 h in data set [1] was 50 µM. Moreover, the inhibition result in data set [2] was “inactive”. The inhibition entry in data set [3] is “Active”.

As for `c1ccc(N/N=C2\c3ccccc3-c3[nH]c4ccccc4c32)cc1`, in data set [3], the inhibition entry was “Active”.

For `COc1ccc2c(c1)/C(=N\O)c1c-2n(C)c2ccccc12`, the outcome in the data set on Nucleic Acid was inactive. Further, in the data set with HEK293, the CC50 was determined as 5 µM. Further, the CC50 at 48 h in data set [1] came out at 60 µM. Also, the inhibition result in data set [2] was “inactive”. Also, the inhibition result in data set [3] is “Active”.

For the compound `COc1ccc(N/N=C2/c3cc(OC)c(OC)c(OC)c3-c3c2c2ccccc2n3C)cc1`, the inhibition result in data set [3] was “Active”.

As to `CN1c2ccccc2C2=C(O)c3ccccc3C21` (centres undefined), in data set [3], the inhibition entry was “Active”.

For the compound `COc1cc([C@@H]2c3cc4c(cc3[C@@H](O[C@@H]3O[C@@H]5CO[C@@H](C)O[C@H]5[C@H](O)[C@H]3O)[C@H]3COC(=O)[C@H]23)OCO4)cc(OC)c1O` [ETOPOSIDE], the outcome with Nucleic Acid was inactive. Besides, the CC50 in the data set with HEK293 is 17 µM. In addition, the CC50 at 48 h in data set [1] is 29 µM.

With `COc1ccc(N/N=C2\c3ccccc3-c3c2c2ccccc2n3Cc2ccccc2)cc1`, in data set [3], the inhibition result is “Active”.

With `CC[n+]1c(-c2ccccc2)c2cc(N)ccc2c2ccc(N)cc21`, in the data set on Nucleic Acid, the result was Active.

In the case of `COc1ccc(N/N=C2\c3ccccc3-c3c2c2ccccc2n3C)cc1`, the inhibition entry in data set [3] was “Active”.

For the compound `O=c1[nH]cc(F)c(=O)[nH]1` [FLUOROURACIL], in the data set on HEK293, the CC50 amounted to 25 µM.

Take `COc1cc2c(c(OC)c1OC)-c1c(c3ccccc3n1C)C2O` (centres undefined): the outcome in the data set on Nucleic Acid was inactive. The CC50 in the data set with HEK293 was 8 µM. For the same compound, in data set [1], the CC50 at 48 h came to 40 µM. Moreover, the inhibition result in data set [2] was “inactive”. Further, the inhibition result in data set [3] was “Active”.

`O/N=C1\c2ccccc2-c2c1c1ccccc1n2Cc1ccccc1`: in data set [3], the inhibition result was “Active”.

On to `COc1ccc2c(c1)c1c(n2C)-c2ccccc2/C1=N\Nc1ccccc1`, for which the inhibition result in data set [3] is “Active”.

In the case of `Cc1ccc(N/N=C2\c3ccccc3-c3c2c2ccccc2n3C)cc1`, the inhibition result in data set [3] is “Active”.

Turning to `COc1ccc(N/N=C2/c3cc(OC)c(OC)cc3-c3c2c2ccccc2n3C)cc1`, the inhibition result in data set [3] is “Active”.

Consider `Cn1c2c(c3ccccc31)/C(=N/NC(=O)Nc1ccccc1)c1ccccc1-2`, for which the inhibition entry in data set [3] was “Active”.

For `O=C(N/N=C1\c2ccccc2-c2c1c1ccccc1n2Cc1ccccc1)Nc1ccccc1`, the inhibition result in data set [3] is “Active”.

For `COc1ccc2c(c1)/C(=N\Nc1ccccc1)c1c-2n(C)c2ccccc12`, the inhibition result in data set [3] is “Active”.
